STAT1 blocker: STAT1 signaling inhibitors, primary screen, cell-based, HTS, luciferase reporter | 200,000 tested, 0.35% active | NIH 3T3 STAT1-luciferase reporter, IFN-gamma, luminescence | AID 920, 2007 | inhibition, % at 5.5 µM;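 active = inhibition above a set limit, the mean inhibition across all tested compounds plus 3 SD, cut at about 34% in these data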
HSP90 inh: HSP90 inhibitors, primary screen, cell lysate, luminescence. Heat shock protein HSP 90 (rabbit reticulocyte lysate; luciferase refolding). Rabbit reticulocyte lysate, luciferase refolding luminescence, 3 h. inhibition, % at 5.6 µM. 290,000 tested, 0.91% active. AID 1789, 2009;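 active = inhibition above the screen-wide mean plus 3 SD, computed separately per campaign, cut at about 16% in these data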;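 also: inhibitors lower the luminescence because luciferase stays unfolded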
STAT3 act-1: IL-6 driven STAT3 reporter potentiators, primary screen, U3A cells, luciferase, luminescence, MLSCN library; IL-6 STAT3-luciferase reporter; 100% = signal with IL-6 EC80 alone; activation (% of control), % at 5.6 µM; 190,000 tested, 0.91% active;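 active = activation above the screen-wide mean of compound activation plus 3 SD, cut at about 130% in these data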
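Test system: Human STAT1-deficient U3A cells with stable STAT3-luciferase reporter | Also added: Interleukin-6, 33 ng/mL | Timing: Compound pre-incubation 1 h before IL-6, then 6 h stimulation at 37 °C | Technique: Luciferase reporter luminescence | Read-out: Percent of IL-6-only median luminescence | Benchmarks: IL-6-only wells as 100% reference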
STAT3 inh: IL-6 driven STAT3 reporter inhibitors, primary screen, U3A cells, luciferase, luminescence, MLSCN library | AID 862, 2007 | 190,000 tested, 0.89% active | IL-6 STAT3-luciferase reporter; host cell line lacks STAT1 | inhibition, % at 5.5 µM;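 active = inhibition above the mean inhibition across all screened compounds plus 3 SD, cut at about 44% in these data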
STAT3 act-2: STAT3 reporter potentiators, retest of hits, confirmation, U3A cells, luciferase, luminescence | shares compounds with STAT3 act-1 | IL-6 potentiation; U3A cells lack STAT1; 100 means same as IL-6 alone | potentiation (% of control), % at 5.7 µM | 1,200 tested, 64% active | AID 1267, 2008;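 active = percent activation of the STAT3 luciferase reporter above a set limit taken from the earlier primary screen, cut at about 130% in these data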
NFkB act 2: NF-kB reporter activators in human cells, counter-screen for STAT3 activator project | shares compounds with STAT3 act-1 | activation (% of control), % at 5.7 µM | NF-kappaB reporter activation | 1,200 tested, 11% active | AID 1309, 2008; in the data active = activation above about 120%;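 also: reporter induced by TNF-alpha stimulation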
STAT1 act STAT3c: STAT1 reporter activators, IFN-gamma induced, counter-screen for STAT3 activator project, cell-based, NIH 3T3, luciferase luminescence; shares compounds with STAT3 act-1; NIH 3T3 STAT1-luciferase reporter; 1,200 tested, 13% active; activation (% of control), % at 5.7 µM; AID 1318, 2008;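 active = activation above the solvent-only control well mean plus 3 SD, set per screening run, cut at about 120% in these data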
Numbers stand for hits. Only some compounds are listed: those with a hit (about 2% of all), similar ones and a draw of the others.

`Cc1c(/C=N\NC(=O)C2COc3ccccc3O2)c2ccccc2n1C` (configuration not stated) gave STAT1 blocker inactive, HSP90 inh inactive, STAT3 act-1 139, STAT3 inh inactive, STAT3 act-2 inactive, NFkB act 2 inactive and STAT1 act STAT3c inactive.
For O=c1oc2ccc3ccccc3c2cc1-c1nc2ccccc2o1 the results were STAT1 blocker inactive, HSP90 inh inactive, STAT3 act-1 163, STAT3 inh inactive, STAT3 act-2 133, NFkB act 2 inactive and STAT1 act STAT3c inactive.
CCN1CCN(C(=O)CS(=O)(=O)Cc2nc(-c3cccc(OC)c3)oc2C)CC1 was read as HSP90 inh inactive.
For CC(=O)N1c2ccc(S(=O)(=O)NCCC(=O)Nc3ccc(C)c(F)c3)cc2CC1C (configuration not stated) the results were HSP90 inh inactive.
`O=C(CNc1ccc2ccccc2c1)N/N=C/c1cc2ccccc2nc1Cl` gave STAT1 blocker inactive, HSP90 inh inactive, STAT3 act-1 144.5, STAT3 inh inactive, STAT3 act-2 137.6, NFkB act 2 inactive and STAT1 act STAT3c inactive.
Screening O=C(Oc1ccccc1)c1cccnc1Oc1ccccc1 returned HSP90 inh inactive.
CCc1ccc(NC(=O)CSc2nnnn2-c2cccnc2)cc1 was read as HSP90 inh inactive.
`Cc1ccc(C(=O)Cn2nc(C(=O)O)c3ccccc3c2=O)cc1C` gave HSP90 inh inactive.
Cc1oc2c(cc(NS(=O)(=O)c3cccs3)c3ccccc32)c1C(=O)OC(C)C was read as STAT1 blocker inactive, HSP90 inh inactive, STAT3 act-1 153.6, STAT3 inh inactive, STAT3 act-2 inactive, NFkB act 2 inactive and STAT1 act STAT3c inactive.
`O=C(NC(=S)Nc1nc(-c2ccccc2)cs1)c1cccs1` gave STAT1 blocker inactive, HSP90 inh inactive, STAT3 act-1 142, STAT3 inh inactive, STAT3 act-2 147, NFkB act 2 inactive and STAT1 act STAT3c inactive.
Screening Cc1c(C(=O)Nc2ccc(Cl)cn2)oc2ccccc12 returned STAT1 blocker inactive, HSP90 inh inactive, STAT3 act-1 195, STAT3 inh inactive, STAT3 act-2 197, NFkB act 2 134 and STAT1 act STAT3c 138.
Cc1cccc(OCCCn2c(CO)nc3ccccc32)c1 was read as HSP90 inh inactive.
Screening COc1ccccc1N=C(C)C1=C(O)CC(c2ccccc2)CC1=O (configuration not stated) returned STAT1 blocker inactive, HSP90 inh inactive, STAT3 act-1 148, STAT3 inh inactive, STAT3 act-2 inactive, NFkB act 2 140 and STAT1 act STAT3c inactive.
For Cc1cc[n+](-c2nc([O-])n(-c3ccccc3)c2C=O)cc1 the results were STAT1 blocker inactive, HSP90 inh inactive, STAT3 act-1 inactive and STAT3 inh inactive.
`Cc1cccc(Oc2ccc(NC(=O)c3ccccc3C(=O)O)cc2)c1C` gave STAT1 blocker inactive, HSP90 inh inactive, STAT3 act-1 inactive and STAT3 inh inactive.
For Cc1cc(-c2ccc(Br)s2)nc(-n2cccc2)n1 the results were STAT1 blocker inactive, HSP90 inh inactive, STAT3 act-1 136.1, STAT3 inh inactive, STAT3 act-2 inactive, NFkB act 2 inactive and STAT1 act STAT3c inactive.
`N#CC1=C(N)n2c(s/c(=C\c3ccco3)c2=O)=C(C#N)C1c1ccco1` (configuration not stated) gave STAT1 blocker inactive, HSP90 inh inactive, STAT3 act-1 171, STAT3 inh inactive, STAT3 act-2 170, NFkB act 2 inactive and STAT1 act STAT3c inactive.
Cc1ccc(Oc2ccc(OCC(=O)NC3CCS(=O)(=O)C3)cc2)cc1 (configuration not stated) was read as HSP90 inh inactive.
CC(Oc1ccc(F)cc1Br)c1nc2ccccc2c(=O)[nH]1 (configuration not stated) was read as HSP90 inh inactive.
`C=CCn1c(SC)nc2sc3c(c2c1=O)CCc1ccccc1-3` gave STAT1 blocker inactive, HSP90 inh inactive, STAT3 act-1 inactive and STAT3 inh inactive.
Screening O=C(CN1CCCC1)Nc1ccc(-c2nc3cc(NC(=O)CN4CCCC4)ccc3o2)cc1 returned STAT1 blocker inactive, HSP90 inh inactive, STAT3 act-1 150, STAT3 inh inactive, STAT3 act-2 138, NFkB act 2 130 and STAT1 act STAT3c 161.
O=C(CC(Nc1cccc(Cl)c1Cl)C(=O)O)c1ccccc1 (configuration not stated) was read as STAT1 blocker inactive, HSP90 inh inactive, STAT3 act-1 140.1, STAT3 inh inactive, STAT3 act-2 148.6, NFkB act 2 inactive and STAT1 act STAT3c inactive.
`Cc1ccc2nc3ccc(N4CCCC4)nn3c(=O)c2c1` gave STAT1 blocker inactive, HSP90 inh inactive, STAT3 act-1 inactive and STAT3 inh inactive.
COCCSc1ccccc1C(=O)NCCc1ccccc1 was read as STAT1 blocker inactive, HSP90 inh inactive, STAT3 act-1 137.8, STAT3 inh inactive, STAT3 act-2 149.0, NFkB act 2 inactive and STAT1 act STAT3c inactive.
Screening CCOc1ccc(NC(=O)CN(C)CC(=O)Nc2cc(Cl)ccc2C#N)cc1OCC returned STAT1 blocker inactive, HSP90 inh inactive, STAT3 act-1 154, STAT3 inh inactive, STAT3 act-2 inactive, NFkB act 2 inactive and STAT1 act STAT3c inactive.
For O=C(N/N=C/c1cc(Cl)cc([N+](=O)[O-])c1O)NC12CC3CC(CC(C3)C1)C2 the results were STAT1 blocker inactive, HSP90 inh inactive, STAT3 act-1 inactive and STAT3 inh inactive.
`Cc1ccc[n+](CC(=O)Nc2ccc(N(C)C)cc2)c1` gave HSP90 inh inactive.
Screening COCC1CCCCN1C(=O)c1cc(COc2ccc3ncccc3c2)on1 (configuration not stated) returned HSP90 inh inactive.
`O=C(C1CC(=O)N(C2CCCCC2)C1)N1CCc2ccccc21` (configuration not stated) gave STAT1 blocker inactive, HSP90 inh inactive, STAT3 act-1 139.4, STAT3 inh inactive, STAT3 act-2 inactive, NFkB act 2 inactive and STAT1 act STAT3c inactive.
Screening O=C1c2ccccc2C(=O)c2cc(S(=O)(=O)Nc3ccccc3)ccc21 returned STAT1 blocker inactive, HSP90 inh inactive, STAT3 act-1 inactive and STAT3 inh inactive.

From PubChem
